Experimental data as given in ChEMBL document CHEMBL4007453, “Identification of Non-Nucleoside Inhibitors of the Respiratory Syncytial Virus Polymerase Complex” (J Med Chem, 2017).
In brackets after ≈: the same amount, converted by molar mass. One block for each compound: values may come before it.

Experiments:
[1] = Selectivity index, ratio of CC50 for human BEAS2B cells to EC50 for inhibition of recombinant mkate-tagged-Respiratory syncytial virus-A2-L19F RNA-dependent RNA polymerase complex D489E mutant in human BEAS2B cells infected with Respiratory syncytial virus-A2-L19F; format: toxicity, cell-based; conditions: read-out: Ratio CC50/EC50
Summary of the method: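 SI is CC50/EC50 in BEAS-2B cells. EC50 came from reporter RSV dose-response, 3-fold dilutions, top 10 µM. […] Both values from four-parameter variable-slope regression.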

[2] = Inhibition of recombinant Respiratory syncytial virus-A2-L19F RNA-dependent RNA polymerase complex D489E mutant transfected with firefly luciferase gene at SMASh domain in human BEAS2B cells infected with Respiratory syncytial virus-A2-L19F assessed as reduction in viral replication measured after […] by bioluminescence assay; format: cell-based; conditions: human respiratory syncytial virus, A2-L19F, BEAS-2B
Summary of the method: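 BEAS-2B cells (1.5×10^4/well) received 3-fold serial compound dilutions prepared in three repeats (top concentration 10 µM) and were infected with firefly-luciferase/SMASh reporter RSV-A2-L19F D489E (MOI 0.1). Luminescence was converted to % inhibition against four-replicate positive and negative controls per plate. EC50 came from four-parameter variable-slope regression.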

[3] = tested on: BEAS-2B; test: Cytotoxicity against human BEAS2B cells after 48 hrs by PrestoBlue staining based fluorescence assay; format: cell-based
Summary of the method: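 Uninfected BEAS-2B cells were exposed to compound for 48 h at 37°C. PrestoBlue was added and incubated 90 min at 37°C, then fluorescence was read (ex 560 nm, em 590 nm). Cytotoxic was defined as metabolic activity <70% of vehicle control. Highest concentration assessed for cytotoxicity was 90 µM, and CC50 came from four-parameter variable slope regression.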

[4] = Aqueous solubility of the compound in citrate buffer at pH 5 after 90 mins by laser nephelometric method; format: physicochemical
Summary of the method: (§1)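 Stocks of 30 mg/mL in DMSO were serially diluted in DMSO, then into buffer to final 300 down to 1.5 µg/mL at 1% final DMSO. Diluent was PBS for pH 7.4 and citrate buffer for pH 3 and 5. Plates stood 90 min at ambient temperature. Forward-scatter laser nephelometry gave the concentration at which precipitation began.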

[5] = Aqueous solubility of the compound in phosphate buffered saline at pH 7.4 after 90 mins by laser nephelometric method; format: physicochemical; summary of the method: as §1
[6] = Aqueous solubility of the compound in citrate buffer at pH 3 after 90 mins by laser nephelometric method; format: physicochemical; summary of the method: as §1
[7] = tested on: Respiratory syncytial virus; test: Inhibition of Respiratory syncytial virus-A2-L19F RNA-dependent RNA polymerase complex D489E mutant in human BEAS2B cells infected with Respiratory syncytial virus-A2-L19F by firefly luciferase reporter-based RSV minigenome assay; format: cell-based
[8] = Inhibition of recombinant mkate-tagged-Respiratory syncytial virus-A2-L19F RNA-dependent RNA polymerase D489E mutant in human BEAS2B cells infected with Respiratory syncytial virus-A2-L19F assessed as reduction in progeny release measured after 48 hrs postinfection by fluorescence assay based progeny virus yield-based dose-response assay; format: cell-based; conditions: BEAS-2B
Summary of the method: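 Cells in 12-well format infected with mKate-expressing recRSV-A2-L19F (MOI 0.05 particles/cell) in the presence of serial compound dilutions at 37°C. Cell-associated progeny harvested 48 h post-infection and released by one freeze/thaw cycle. Titres determined by TCID50 titration. Two repeats; EC50 derived by regression.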

[9] = tested on: Liver; test: Drug level in mouse liver microsomes treated with at 1 uM GRP-74915 by LC-MS analysis; format: ADME, microsome
[10] = tested on: Liver; test: Stability in mouse liver microsomes at 1 uM in absence of NADPH after 2 hrs by LC-MS analysis; format: ADME, microsome
Summary of the method: (§2)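 Test article at 1 µM final was incubated in triplicate at 37°C with shaking (150 rpm) with mouse or human liver S9 or microsomes (0.5 mg total protein), with Phase I oxidation and Phase II glucuronidation cofactors. Cofactor-free and microsome-free controls were run, sampled only at 0 and 120 min. Other sampling was at 0, 15, 30, 60 and 120 min into organic internal standard solution.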

[11] = tested on: Liver; test: Drug metabolism in mouse liver microsomes assessed as metabolite M4 formation at 80 uM after 2 hrs by LC-MS analysis; format: ADME, microsome
Summary of the method: (§3)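 Metabolite identification used 80 µM test article incubated in triplicate with mouse liver microsomes (0.5 mg total protein) plus Phase I oxidation and Phase II glucuronidation cofactors, at 37°C with shaking at 150 rpm. Aliquots were taken at 0, 15, 30, 60 and 120 min and mixed with organic internal standard solution.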

[12] = tested on: Liver; test: Half life in mouse liver microsomes at 1 uM in presence of NADPH by LC-MS analysis; format: ADME, microsome; summary of the method: as §2
[13] = tested on: Liver; test: Drug metabolism in mouse liver microsomes assessed as metabolite M3 formation at 80 uM after 2 hrs by LC-MS analysis; format: ADME, microsome; summary of the method: as §3
[14] = Retention time of the compound at 80 uM by LC-MS analysis
[15] = tested on: Liver; test: Half life in mouse liver S9 fraction at 1 uM by LC-MS analysis; format: ADME, tissue-based; conditions: s9, 1 µM; summary of the method: as §2
[16] = tested on: Liver; test: Drug metabolism in mouse liver microsomes assessed as metabolite M2 formation at 80 uM after 2 hrs by LC-MS analysis; format: ADME, microsome; summary of the method: as §3
[17] = tested on: Liver; test: Drug metabolism in mouse liver microsomes assessed as metabolite M1 formation at 80 uM after 2 hrs by LC-MS analysis; format: ADME, microsome; summary of the method: as §3
[18] = tested on: Liver; test: Half life in human liver microsomes at 1 uM by LC-MS analysis; format: ADME, microsome; summary of the method: as §2

SMILES: Cc1ccoc1C(=O)N1CCCn2nc(C(=O)Nc3ccc(F)cc3F)cc2C1
- selectivity ratio [1]: 83
- EC50 [2]: 0.06 µM
- CC50 [3]: 5 µM

SMILES: O=C(Nc1ccccc1)c1cc2n(n1)CCCN(C(=O)c1occ3c1CCC3)C2
- EC50 [2]: 10 µM
- CC50 [3]: 10 µM

SMILES: Cc1ccoc1C(=O)N1CCCn2nc(C(=O)Nc3ccc(F)cc3)cc2C1
- selectivity ratio [1]: 273
- EC50 [2]: 0.33 µM
- CC50 [3]: 90 µM

SMILES: Cc1cc(C)c(C(=O)N2CCCn3nc(C(=O)Nc4ccccc4)cc3C2)o1
- EC50 [2]: 0.96 µM
- CC50 [3]: 2.6 µM

SMILES: Cc1ccoc1C(=O)N1CCCn2nc(C(=O)NCc3ccccc3)cc2C1
- selectivity ratio [1]: 42
- EC50 [2]: 1.2 µM
- CC50 [3]: 50 µM

SMILES: O=C(Nc1ccccc1)c1cc2n(n1)CCCN(S(=O)(=O)c1ccco1)C2
- EC50 [2]: > 10 µM

SMILES: Cc1coc(C(=O)N2CCCn3nc(C(=O)Nc4ccccc4)cc3C2)c1
- EC50 [2]: > 10 µM

SMILES: Cc1ccoc1C(=O)N1CCCn2nc(C(=O)Nc3ccncn3)cc2C1
- selectivity ratio [1]: 11
- EC50 [2]: 1.53 µM
- CC50 [3]: 16.6 µM

SMILES: O=C(Nc1ccccc1)c1cc2n(n1)CCCN(C(=O)c1ccncn1)C2
- EC50 [2]: > 10 µM

SMILES: Cc1ccoc1C(=O)N1CCCn2nc(C(=O)N(C)c3ccccc3)cc2C1
- solubility kinetic at 1.5 h [4]: 25 µg/mL (≈ 66.1 µM)
- solubility kinetic at 1.5 h [5]: 58 µg/mL (≈ 153 µM)
- solubility kinetic at 1.5 h [6]: 20 µg/mL (≈ 52.8 µM)
- selectivity ratio [1]: > 9
- EC50 [2]: 10 µM
- CC50 [3]: > 90 µM

SMILES: CCc1ccoc1C(=O)N1CCCn2nc(C(=O)Nc3ccccc3)cc2C1
- selectivity ratio [1]: 14
- EC50 [2]: 0.73 µM
- CC50 [3]: 10 µM

SMILES: Cc1ccn(C)c1C(=O)N1CCCn2nc(C(=O)Nc3ccccc3)cc2C1
- EC50 [2]: > 10 µM

SMILES: Cc1ccoc1C(=O)N1CCCn2nc(C(=O)Nc3cncnc3)cc2C1
- EC50 [2]: > 10 µM

SMILES: Cc1ccoc1CN1CCCn2nc(C(=O)Nc3ccccc3)cc2C1
- EC50 [2]: > 10 µM

SMILES: Cc1ccc(C(=O)N2CCCn3nc(C(=O)Nc4ccccc4)cc3C2)o1
- EC50 [2]: > 10 µM

SMILES: Cn1c(=O)n(C)c2cc(Cn3cnc(-c4ccccc4)c3C3CC3)ccc21
- inhibition [7]: Dose-dependent effect
- EC50 [8]: 0.17 µM

SMILES: COc1ccccc1NC(=O)c1cc2n(n1)CCCN(C(=O)c1occc1C)C2
- solubility kinetic at 1.5 h [4]: 43 µg/mL (≈ 109 µM)
- solubility kinetic at 1.5 h [5]: 28 µg/mL (≈ 71 µM)
- solubility kinetic at 1.5 h [6]: 48 µg/mL (≈ 122 µM)
- selectivity ratio [1]: 11
- EC50 [2]: 0.31 µM
- CC50 [3]: 3.3 µM

SMILES: CC(C)c1cc(C(=O)NCc2noc(-c3cccs3)n2)n(C)n1
- inhibition [7]: Dose-dependent effect
- EC50 [8]: 0.03 µM

SMILES: O=C(Nc1ccccc1)c1cc2n(n1)CCCN(C(=O)c1occc1C(F)(F)F)C2
- selectivity ratio [1]: 6
- EC50 [2]: 5.4 µM
- CC50 [3]: 30 µM

SMILES: Cc1cccc(NC(=O)c2cc3n(n2)CCCN(C(=O)c2occc2C)C3)c1
- selectivity ratio [1]: 12
- EC50 [2]: 0.28 µM
- CC50 [3]: 3.3 µM

SMILES: Cc1ccccc1NC(=O)c1cc2n(n1)CCCN(C(=O)c1occc1C)C2
- selectivity ratio [1]: 8
- EC50 [2]: 0.14 µM
- CC50 [3]: 1.1 µM

SMILES: Cc1ccoc1C(=O)N1CCCn2nc(NC(=O)c3ccccc3)cc2C1
- EC50 [2]: > 10 µM

SMILES: Cc1ccoc1C(=O)N1CCCn2nc(C(=O)Nc3cccc(F)c3)cc2C1
- selectivity ratio [1]: 143
- EC50 [2]: 0.21 µM
- CC50 [3]: 30 µM

SMILES: COc1cccc(NC(=O)c2cc3n(n2)CCCN(C(=O)c2occc2C)C3)c1
- selectivity ratio [1]: 56
- EC50 [2]: 0.54 µM
- CC50 [3]: 30 µM

SMILES: Cc1ccoc1C(=O)N1CCn2nc(C(=O)Nc3ccccc3)cc2C1
- EC50 [2]: > 10 µM

SMILES: Cc1nc2ccccn2c1CN(C)C(=O)c1cc(COc2ccc(F)cc2F)on1
- inhibition [7]: Dose-dependent effect
- EC50 [8]: 0.05 µM

SMILES: Cc1ccsc1C(=O)N1CCCn2nc(C(=O)Nc3ccccc3)cc2C1
- EC50 [2]: > 10 µM

SMILES: O=C(Nc1ccccc1)c1cc2n(n1)CCCN(C(=O)c1ccco1)C2
- EC50 [2]: 7.1 µM

SMILES: Cc1c(C(=O)N2CCCn3nc(C(=O)Nc4ccccc4)cc3C2)oc2ccccc12
- EC50 [2]: 10 µM

SMILES: COc1cc(N2CCCC(CO)(Cc3cccc(Cl)c3)C2)ncn1 (stereo not drawn)
- inhibition [7]: Dose-dependent effect
- EC50 [8]: 0.13 µM

SMILES: O=C(Nc1ccccc1F)c1cc2n(n1)CCCN(C(=O)c1ccco1)C2
- selectivity ratio [1]: 12
- EC50 [2]: 0.32 µM
- CC50 [3]: 3.7 µM

SMILES: Cc1coc(C(=O)N2CCCn3nc(C(=O)Nc4ccccc4)cc3C2)c1C
- selectivity ratio [1]: 13
- EC50 [2]: 2.25 µM
- CC50 [3]: 30 µM

SMILES: Cc1ccoc1C(=O)N1CCCn2cc(C(=O)Nc3ccccc3)cc2C1
- selectivity ratio [1]: > 28
- EC50 [2]: 3.19 µM
- CC50 [3]: > 90 µM

SMILES: Cc1ccoc1C(=O)N1CCCn2nc(NS(=O)(=O)c3ccccc3)cc2C1
- EC50 [2]: > 10 µM

SMILES: Cc1cc(C(=O)N2CCCn3nc(C(=O)Nc4ccccc4)cc3C2)oc1C
- EC50 [2]: > 10 µM

SMILES: Cc1ccc(NC(=O)c2cc3n(n2)CCCN(C(=O)c2occc2C)C3)cc1
- selectivity ratio [1]: 73
- EC50 [2]: 0.41 µM
- CC50 [3]: 30 µM

- Drug metabolism [9]: Metabolite_Detected
SMILES: Cc1ccoc1C(=O)N1CCCn2nc(C(=O)O)cc2C1

SMILES: Cc1ccoc1C(=O)N1CCCn2nc(C(=O)Cc3ccccc3)cc2C1
- Stability [10]: Stable
- Drug metabolism [11]: Metabolite_Detected
- t1/2 [12]: 20 min
- solubility kinetic at 1.5 h [4]: 18 µg/mL (≈ 49.5 µM)
- Drug metabolism [13]: Metabolite_Detected
- solubility kinetic at 1.5 h [5]: 18 µg/mL (≈ 49.5 µM)
- Retention time [14]: 12.9 min
- solubility kinetic at 1.5 h [6]: < 15 µg/mL
- selectivity ratio [1]: 79
- EC50 [2]: 0.07 µM
- t1/2 [15]: 20 min
- Drug metabolism [16]: Metabolite_Detected
- Drug metabolism [17]: Metabolite_Detected
- t1/2 [18]: 42 min
- CC50 [3]: 5.5 µM

SMILES: O=C(Nc1ccccc1)c1cc2n(n1)CCCN(C(=O)c1occc1Cl)C2
- selectivity ratio [1]: 39
- EC50 [2]: 0.76 µM
- CC50 [3]: 30 µM

SMILES: O=C(Nc1ccccc1)c1cc2n(n1)CCCN(C(=O)c1occc1-c1ccccc1)C2
- EC50 [2]: > 10 µM

SMILES: Cc1cc[nH]c1C(=O)N1CCCn2nc(C(=O)Nc3ccccc3)cc2C1
- EC50 [2]: > 10 µM

SMILES: COc1ccc(NC(=O)c2cc3n(n2)CCCN(C(=O)c2occc2C)C3)cc1
- selectivity ratio [1]: 281
- EC50 [2]: 0.32 µM
- CC50 [3]: 90 µM

SMILES: Cc1ccoc1C(=O)N1CCCn2nc(S(=O)(=O)Nc3ccccc3)cc2C1
- EC50 [2]: > 10 µM

SMILES: Cc1ccoc1C(=O)N1CCCn2nc(CNc3ccccc3)cc2C1
- selectivity ratio [1]: 20
- EC50 [2]: 0.5 µM
- CC50 [3]: 10 µM
